Measurements reported in ChEMBL document CHEMBL1126752, “Synthesis and biological activity of cis-(3aR)-(-)-2,3,3a,4,5,9b-hexahydro- 3-propyl-1H-benz[e]indole-9-carboxamide: a potent and selective 5-HT1A receptor agonist with good oral availability” (J Med Chem, 1993).
The source made the active and inactive calls. No cut-off for these calls is given here.

Legend:
[1] = biological target: T1, 5-hydroxytryptamine receptor 1A (Homo sapiens, UniProt P08908); test: Binding affinity against [3H]8-OH-DPAT-labeled 5-hydroxytryptamine 1A receptor sites in cloned CHO cells; type: cell-based
T1 sequence (P08908 whole entry): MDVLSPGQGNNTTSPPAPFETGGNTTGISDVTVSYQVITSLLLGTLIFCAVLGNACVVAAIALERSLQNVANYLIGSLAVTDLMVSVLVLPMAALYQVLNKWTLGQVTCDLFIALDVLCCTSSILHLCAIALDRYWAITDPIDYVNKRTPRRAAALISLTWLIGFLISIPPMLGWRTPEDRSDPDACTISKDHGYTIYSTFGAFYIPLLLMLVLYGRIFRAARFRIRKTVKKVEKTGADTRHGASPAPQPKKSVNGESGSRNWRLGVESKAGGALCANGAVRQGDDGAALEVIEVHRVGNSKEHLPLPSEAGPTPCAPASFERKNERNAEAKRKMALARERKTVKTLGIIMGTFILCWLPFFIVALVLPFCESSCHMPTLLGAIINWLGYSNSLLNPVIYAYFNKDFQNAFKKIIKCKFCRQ
In short: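 Competition binding against [3H]-8-OH-DPAT (85 Ci/mmol, 1.2 nM) using 11 dilutions of test compound. Receptor was cloned mammalian 5-HT1A expressed in CHO-K1 cells. IC50 from a one-site nonlinear least-squares fit, converted to Ki by Cheng-Prusoff. Ki reported ±SEM.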

Mus musculus [2] = test: Swimming activity of the treated mice/control mice at 39 umol/kg, sc; type: functional
Mus musculus [3] = test: Swimming activity of the treated mice/control mice at 12 umol/kg, sc; type: functional
Rattus norvegicus [4] = test: In vivo motor activity at 50 umol/kg (sc) in male rats expressed as accumulated counts/30 min; type: functional
Rattus norvegicus [5] = test: DOPA accumulation in corpus striatum of reserpinized rats following subcutaneous administration at highest dose tested (50 umol/kg); Inactive; type: functional, organism-based
Rattus norvegicus [6] = test: DOPA accumulation in hemispheres of reserpinized rats following subcutaneous administration at highest dose tested (50 umol/kg); Inactive; type: functional, organism-based
Rattus norvegicus [7] = test: DOPA accumulation in limbic system of reserpinized rats following subcutaneous administration at highest dose tested (50 umol/kg); Inactive; type: functional, organism-based
Rattus norvegicus [8] = organism: Rattus norvegicus; test: Compound was tested for gross behavioral response in rats; partial 5-HT syndrome; type: functional, organism-based
[9] = Half-life time in rats; type: ADME, organism-based; details: rat, in vivo
In short: (§1)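 Male Sprague-Dawley rats (300 g) with arterial catheters, sampled from 24 h after surgery for 10-24 h; oral groups starved 18 h with free water. Blood levels measured by GC/MS with internal standard, samples run in duplicate. Availability from po vs iv AUC (n = 4), dosed 1 μmol/kg iv and 20 μmol/kg po.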

Felis catus [10] = test: Maximum decrease in blood pressure observed following 1 mg/kg dose in anesthetized cat; type: functional; set-up: unit not given here
In short: (§2)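 Adult cats (2.5-4.0 kg) anesthetized with ketamine 11 mg/kg im then chloralose 80 mg/kg iv. Animals paralyzed with gallamine, ventilated, and kept at 37-38 °C. Blood pressure recorded via femoral artery. Sympathetic activity quantified by cumulative integration. Increasing doses given iv cumulatively at 20-min intervals.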

Felis catus [11] = test: Maximum decrease in sympathetic nerve discharge in anesthetized cat; type: functional
In short: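 Cats (2.5-4.0 kg) anesthetized with ketamine 11 mg/kg im then chloralose 80 mg/kg iv, paralyzed with gallamine and ventilated, rectal temperature kept at 37-38 °C. Increasing iv doses given cumulatively at 20-min intervals; sympathetic activity quantified by cumulative integration and expressed as percent of control.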

Felis catus [12] = test: Percent arterial blood pressure at sympathetic nerve discharge in anesthetized cat; type: functional; in short: as §2
Felis catus [13] = test: Inhibition of sympathetic nerve discharge (SND) in anesthetized cat; type: functional; in short: as §2
Mus musculus [14] = test: Swimming activity of the treated mice/control mice at 1.2 umol/kg, sc; type: functional
Mus musculus [15] = test: Swimming activity of the treated mice/control mice at 12 umol/kg, sc (p < 0.001); type: functional
Mus musculus [16] = test: Swimming activity of the treated mice/control mice at 4.0 umol/kg, sc (p < 0.001); type: functional
Mus musculus [17] = test: Swimming activity of the treated mice/control mice at 41 umol/kg, sc (p < 0.001); type: functional
Rattus norvegicus [18] = test: In vivo motor activity at 0.2 umol/kg (sc) in male rats expressed as accumulated counts/30 min (p < 0.05); type: functional
Rattus norvegicus [19] = test: 5-HTP accumulation in corpus striatum of reserpinized rats following peroral administration; type: functional; details: po
Rattus norvegicus [20] = test: 5-HTP accumulation in corpus striatum of reserpinized rats following subcutaneous administration; type: functional; details: sc
Rattus norvegicus [21] = organism: Rattus norvegicus; test: Inhibition of 5-HT1A cell firing in rats; type: functional
In short: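 Male Sprague-Dawley rats (280-330 g) under chloral hydrate anesthesia (400 mg/kg ip), drug given iv via femoral vein in distilled water. Dorsal raphe serotonergic neurons recorded extracellularly and confirmed histologically by dye deposit. Firing rate followed by integrated ratemeter.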

Rattus norvegicus [22] = test: 5-HTP accumulation in hemispheres of reserpinized rats following peroral administration; type: functional; details: po
Rattus norvegicus [23] = test: 5-HTP accumulation in hemispheres of reserpinized rats following subcutaneous administration; type: functional; details: sc
Rattus norvegicus [24] = test: 5-HTP accumulation in limbic system of reserpinized rats following peroral administration; type: functional; details: po
Rattus norvegicus [25] = test: 5-HTP accumulation in limbic system of reserpinized rats following subcutaneous administration; type: functional; details: sc
Rattus norvegicus [26] = test: DOPA accumulation in corpus striatum of reserpinized rats following peroral administration at highest dose tested (50 umol/kg); Inactive; type: functional, organism-based
Rattus norvegicus [27] = test: DOPA accumulation in hemispheres of reserpinized rats following peroral administration at highest dose tested (50 umol/kg); Inactive; type: functional, organism-based
Rattus norvegicus [28] = test: DOPA accumulation in limbic system of reserpinized rats following peroral administration at highest dose tested (50 umol/kg); Inactive; type: functional, organism-based
Rattus norvegicus [29] = test: In vivo motor activity at 61 umol/kg (po) in male rats expressed as accumulated counts/30 min (p < 0.001); type: functional
Rattus norvegicus [30] = organism: Rattus norvegicus; test: Compound was tested for gross behavioral response in rats; full-blown 5-HT syndrome; type: functional, organism-based
Rattus norvegicus [31] = test: Oral availability obtained from blood plasma levels of the parent compound following 1 uMol /kg intravenous and 20 umol /kg peroral administration; type: functional, organism-based; in short: as §1
Mus musculus [32] = test: Effect on hypothermia in mice following peroral administration; details: po
Mus musculus [33] = test: Effect on hypothermia in mice following subcutaneous administration; details: sc
Rattus norvegicus [34] = test: In vivo motor activity at 10 umol/kg (po) in male rats expressed as accumulated counts/30 min (p < 0.05)
Mus musculus [35] = test: Swimming activity of the treated mice/control mice at 3.9 umol/kg, sc (p < 0.001); type: functional
Mus musculus [36] = test: Swimming activity of the treated mice/control mice at 39 umol/kg, sc (p < 0.001); type: functional
Rattus norvegicus [37] = test: In vivo motor activity at 50 umol/kg (sc) in male rats expressed as accumulated counts/30 min (p < 0.01); type: functional
Mus musculus [38] = test: Swimming activity of the treated mice/control mice at 39 umol/kg, sc (p < 0.05); type: functional

Structure (SMILES) | Ki [1] | Swimming activity (Mus musculus [3]) | ED50 (Rattus norvegicus [5]) | ED50 (Rattus norvegicus [6]) | ED50 (Rattus norvegicus [7]) | Swimming activity (Mus musculus [14]) | Swimming activity (Mus musculus [15]) | ED50 (Rattus norvegicus [20]) | ED50 (Rattus norvegicus [21]) | ED50 (Rattus norvegicus [23]) | ED50 (Rattus norvegicus [25]) | ED50 (Mus musculus [32]) | ED50 (Mus musculus [33]) | also measured
CCCN1CCC2c3c(cccc3C(N)=O)CC[C@@H]21 (single isomer, unassigned; (+)-3b) | > 1440 nM | 1.2 | – | – | – | – | – | – | – | – | – | – | – | Swimming activity (Mus musculus [2]): 1.1; Accumulated counts/30 min (Rattus norvegicus [4]): 9
CCCN1CC[C@H]2c3c(cccc3C(N)=O)CC[C@H]21 (stereo in doubt; (-)-3b) [listing 1 of 2 here] | – | – | inactive | inactive | inactive | – | – | – | – | – | – | – | – | Response (Rattus norvegicus [8]): Partially active
CCCN(CCC)C1CCc2cccc(O)c2C1 (racemic) [8-OH-DPAT] | – | – | inactive | inactive | inactive | 0.9 T/C | 4.6 T/C | 0.052 µmol/kg | 0.006 µmol/kg | 0.063 µmol/kg | 0.052 µmol/kg | 30 µmol/kg | 3 µmol/kg | half-life [9]: 1 h; Max decrease (Felis catus [10]): 57; Max decrease (Felis catus [11]): 2; BP (Felis catus [12]): 66%; ED50 (Felis catus [13]): 0.03 µmol/kg; Swimming activity (Mus musculus [16]): 6.7 T/C; Swimming activity (Mus musculus [17]): 3.4 T/C; Accumulated counts/30 min (Rattus norvegicus [18]): 66; ED50 (Rattus norvegicus [19]): 7.9 µmol/kg; ED50 (Rattus norvegicus [22]): 7.6 µmol/kg; ED50 (Rattus norvegicus [24]): 3 µmol/kg; ED50 (Rattus norvegicus [26]): inactive; ED50 (Rattus norvegicus [27]): inactive; ED50 (Rattus norvegicus [28]): inactive; Accumulated counts/30 min (Rattus norvegicus [29]): 883; Response (Rattus norvegicus [30]): Active; bioavailability (Rattus norvegicus [31]): 2.4%; Accumulated counts/30 min (Rattus norvegicus [34]): 17
CCCN1CCC2c3c(cccc3C(N)=O)CC[C@@H]21 (single isomer, unassigned; (+)-3a) | 17 nM | – | – | – | – | 1 | 4.7 | 1.6 µmol/kg | > 1.2 µmol/kg | 5.2 µmol/kg | 1.8 µmol/kg | 28 µmol/kg | 8.9 µmol/kg | Swimming activity (Mus musculus [35]): 4; Swimming activity (Mus musculus [36]): 8.3; Accumulated counts/30 min (Rattus norvegicus [37]): 17
CCCN1CC[C@H]2c3c(cccc3C(N)=O)CC[C@H]21 (stereo in doubt; (-)-3b) [listing 2 of 2 here] | 28 nM | 0.7 | – | – | – | – | – | – | – | – | – | – | – | Swimming activity (Mus musculus [38]): 1.7
